Measured values published in ChEMBL document CHEMBL1154152, “Synthesis of some novel bioactive 4-oxy/thio substituted-1H-pyrazol-5(4H)-ones via efficient cross-Claisen condensation” (2009).
In brackets after ≈: the same amount, converted by molar mass. Blank lines part the entries; values can stand above or below the molecule they belong to.

Tests used:
Assay type in all cases: functional
[1] = test system: Trichophyton mentagrophytes; assay: Antifungal activity against Trichophyton mentagrophytes after 3 to 4 days by serial plate dilution method
[2] = test system: Talaromyces marneffei; assay: Antifungal activity against Penicillium marneffei after 3 to 4 days by serial plate dilution method
Method in brief: (§1)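 Sabouraud's agar made from peptone, D-glucose and agar, pH 5.7, and lawned with a fungal spore suspension in normal saline. Wells cut with an agar punch received 10–50 mg/ml test compound in DMSO; DMSO-only control plates. Triplicate plates kept at 37 °C for 3–4 days.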

[3] = test system: Staphylococcus aureus; assay: Antibacterial activity against Staphylococcus aureus ATCC 25923 after 24 hrs by disk diffusion method; settings: for MIC: Staphylococcus aureus, ATCC 25923, 24 h
Method in brief: (§2)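 Discs with each concentration, in triplicate, on nutrient agar seeded with fresh bacteria. Incubated 37 °C for 24 h, with solvent and growth controls. Zones of inhibition and MIC recorded.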

[4] = test system: Escherichia coli; assay: Antibacterial activity against Escherichia coli ATTC 25922 after 24 hrs by disk diffusion method; settings: for MIC: Escherichia coli, ATTC 25922, 24 h; method in brief: as §2
[5] = test system: Pseudomonas aeruginosa; assay: Antibacterial activity against Pseudomonas aeruginosa ATTC 27853 after 24 hrs by disk diffusion method; settings: for MIC: Pseudomonas aeruginosa, ATTC 27853, 24 h; method in brief: as §2
[6] = test system: Klebsiella sp.; assay: Antibacterial activity against Klebsiella sp. after 24 hrs by disk diffusion method; settings: for MIC: Klebsiella sp., 24 h; method in brief: as §2
[7] = test system: Trichophyton mentagrophytes; assay: Antifungal activity against Trichophyton mentagrophytes at 10 to 50 ug/ml after 3 to 4 days by serial plate dilution method
[8] = test system: Talaromyces marneffei; assay: Antifungal activity against Penicillium marneffei at 10 to 50 ug/ml after 3 to 4 days by serial plate dilution method
[9] = test system: Aspergillus flavus; assay: Antifungal activity against Aspergillus flavus at 10 to 50 ug/ml after 3 to 4 days by serial plate dilution method
[10] = test system: Aspergillus flavus; assay: Antifungal activity against Aspergillus flavus after 3 to 4 days by serial plate dilution method; method in brief: as §1
[11] = test system: Aspergillus fumigatus; assay: Antifungal activity against Aspergillus fumigatus at 10 to 50 ug/ml after 3 to 4 days by serial plate dilution method
[12] = test system: Aspergillus fumigatus; assay: Antifungal activity against Aspergillus fumigatus after 3 to 4 days by serial plate dilution method

Compound: CCC1=NN(c2ccc(F)cc2)C(=O)C1Oc1ccccc1 (configuration not stated)
MIC [1]: 6.25 µg/mL (≈ 21 µM) | MIC [2]: 6.25 µg/mL (≈ 21 µM) | inhibition zone (IZ) [3]: 16 mm | MIC [3]: 6.25 µg/mL (≈ 21 µM) | inhibition zone (IZ) [4]: 14 mm | MIC [4]: 25 µg/mL (≈ 83.8 µM) | inhibition zone (IZ) [5]: 18 mm | MIC [5]: 6.25 µg/mL (≈ 21 µM) | inhibition zone (IZ) [6]: 20 mm | MIC [6]: 6.25 µg/mL (≈ 21 µM) | inhibition zone (IZ) [7]: 21 mm | inhibition zone (IZ) [8]: 17 mm | inhibition zone (IZ) [9]: 19 mm | MIC [10]: 6.25 µg/mL (≈ 21 µM) | inhibition zone (IZ) [11]: 21 mm | MIC [12]: 6.25 µg/mL (≈ 21 µM)

Compound: CCC1=NNC(=O)C1Oc1ccccc1 (configuration not stated)
MIC [1]: 6.25 µg/mL (≈ 30.6 µM) | MIC [2]: 6.25 µg/mL (≈ 30.6 µM) | inhibition zone (IZ) [3]: 19 mm | MIC [3]: 6.25 µg/mL (≈ 30.6 µM) | inhibition zone (IZ) [4]: 18 mm | MIC [4]: 6.25 µg/mL (≈ 30.6 µM) | inhibition zone (IZ) [5]: 20 mm | MIC [5]: 6.25 µg/mL (≈ 30.6 µM) | inhibition zone (IZ) [6]: 16 mm | MIC [6]: 6.25 µg/mL (≈ 30.6 µM) | inhibition zone (IZ) [7]: 16 mm | inhibition zone (IZ) [8]: 18 mm | inhibition zone (IZ) [9]: 21 mm | MIC [10]: 6.25 µg/mL (≈ 30.6 µM) | inhibition zone (IZ) [11]: 17 mm | MIC [12]: 6.25 µg/mL (≈ 30.6 µM)

Compound: CC(C)(C)C1=NNC(=O)C1Oc1ccccc1 (configuration not stated)
MIC [1]: 6.25 µg/mL (≈ 26.9 µM) | MIC [2]: 6.25 µg/mL (≈ 26.9 µM) | inhibition zone (IZ) [3]: 16 mm | MIC [3]: 6.25 µg/mL (≈ 26.9 µM) | inhibition zone (IZ) [4]: 18 mm | MIC [4]: 6.25 µg/mL (≈ 26.9 µM) | inhibition zone (IZ) [5]: 20 mm | MIC [5]: 6.25 µg/mL (≈ 26.9 µM) | inhibition zone (IZ) [6]: 18 mm | MIC [6]: 6.25 µg/mL (≈ 26.9 µM) | inhibition zone (IZ) [7]: 19 mm | inhibition zone (IZ) [8]: 21 mm | inhibition zone (IZ) [9]: 16 mm | MIC [10]: 6.25 µg/mL (≈ 26.9 µM) | inhibition zone (IZ) [11]: 18 mm | MIC [12]: 6.25 µg/mL (≈ 26.9 µM)

Compound: COCC1=NNC(=O)C1SCc1ccccc1 (configuration not stated)
MIC [1]: 50 µg/mL (≈ 200 µM) | MIC [2]: 50 µg/mL (≈ 200 µM) | inhibition zone (IZ) [3]: 17 mm | MIC [3]: 6.25 µg/mL (≈ 25 µM) | inhibition zone (IZ) [4]: <10 mm | MIC [4]: 50 µg/mL (≈ 200 µM) | inhibition zone (IZ) [5]: <10 mm | MIC [5]: 50 µg/mL (≈ 200 µM) | inhibition zone (IZ) [6]: <10 mm | MIC [6]: 50 µg/mL (≈ 200 µM) | inhibition zone (IZ) [7]: <10 mm | inhibition zone (IZ) [8]: <10 mm | inhibition zone (IZ) [9]: <10 mm | MIC [10]: 50 µg/mL (≈ 200 µM) | inhibition zone (IZ) [11]: <10 mm | MIC [12]: 50 µg/mL (≈ 200 µM)

Compound: COc1ccc(OC2C(=O)NN=C2C)cc1 (configuration not stated)
MIC [1]: 50 µg/mL (≈ 227 µM) | MIC [2]: 50 µg/mL (≈ 227 µM) | inhibition zone (IZ) [3]: 19 mm | MIC [3]: 6.25 µg/mL (≈ 28.4 µM) | inhibition zone (IZ) [4]: 11 mm | MIC [4]: 25 µg/mL (≈ 114 µM) | inhibition zone (IZ) [5]: <10 mm | MIC [5]: 50 µg/mL (≈ 227 µM) | inhibition zone (IZ) [6]: <10 mm | MIC [6]: 50 µg/mL (≈ 227 µM) | inhibition zone (IZ) [7]: <10 mm | inhibition zone (IZ) [8]: <10 mm | inhibition zone (IZ) [9]: <10 mm | MIC [10]: 50 µg/mL (≈ 227 µM) | inhibition zone (IZ) [11]: <10 mm | MIC [12]: 50 µg/mL (≈ 227 µM)

Compound: CC(C)CC1=NN(c2ccc(F)cc2)C(=O)C1Sc1ccccc1 (configuration not stated)
MIC [1]: 6.25 µg/mL (≈ 18.3 µM) | MIC [2]: 6.25 µg/mL (≈ 18.3 µM) | inhibition zone (IZ) [3]: 19 mm | MIC [3]: 6.25 µg/mL (≈ 18.3 µM) | inhibition zone (IZ) [4]: 13 mm | MIC [4]: 25 µg/mL (≈ 73 µM) | inhibition zone (IZ) [5]: 20 mm | MIC [5]: 6.25 µg/mL (≈ 18.3 µM) | inhibition zone (IZ) [6]: 19 mm | MIC [6]: 6.25 µg/mL (≈ 18.3 µM) | inhibition zone (IZ) [7]: 18 mm | inhibition zone (IZ) [8]: 19 mm | inhibition zone (IZ) [9]: 20 mm | MIC [10]: 6.25 µg/mL (≈ 18.3 µM) | inhibition zone (IZ) [11]: 19 mm | MIC [12]: 6.25 µg/mL (≈ 18.3 µM)

Compound: O=C(O)c1cn(C2CC2)c2cc(N3CCNCC3)c(F)cc2c1=O [CIPROFLOXACIN]
inhibition zone (IZ) [3]: 23 mm | MIC [3]: 6.25 µg/mL (≈ 18.9 µM) | inhibition zone (IZ) [4]: 32 mm | MIC [4]: 6.25 µg/mL (≈ 18.9 µM) | inhibition zone (IZ) [5]: 28 mm | MIC [5]: 6.25 µg/mL (≈ 18.9 µM) | inhibition zone (IZ) [6]: 24 mm | MIC [6]: 6.25 µg/mL (≈ 18.9 µM)

Further molecules by falling MIC [1], results first:

MIC [1]: 6.25 µg/mL (≈ 25.2 µM) | MIC [2]: 6.25 µg/mL (≈ 25.2 µM) | MIC [3]: 6.25 µg/mL (≈ 25.2 µM) | MIC [4]: 6.25 µg/mL (≈ 25.2 µM) | MIC [5]: 6.25 µg/mL (≈ 25.2 µM) | MIC [6]: 6.25 µg/mL (≈ 25.2 µM) | MIC [10]: 6.25 µg/mL (≈ 25.2 µM) | MIC [12]: 6.25 µg/mL (≈ 25.2 µM)
Compound: CC(C)CC1=NNC(=O)C1Sc1ccccc1 (configuration not stated)
inhibition zone (IZ) [3]: 19 mm | inhibition zone (IZ) [4]: 21 mm | inhibition zone (IZ) [5]: 18 mm | inhibition zone (IZ) [6]: 21 mm | inhibition zone (IZ) [7]: 21 mm | inhibition zone (IZ) [8]: 18 mm | inhibition zone (IZ) [9]: 18 mm | inhibition zone (IZ) [11]: 18 mm

MIC [1]: 6.25 µg/mL (≈ 22.1 µM) | MIC [2]: 6.25 µg/mL (≈ 22.1 µM) | MIC [3]: 6.25 µg/mL (≈ 22.1 µM) | MIC [4]: 25 µg/mL (≈ 88.4 µM) | MIC [5]: 6.25 µg/mL (≈ 22.1 µM) | MIC [6]: 6.25 µg/mL (≈ 22.1 µM) | MIC [10]: 6.25 µg/mL (≈ 22.1 µM) | MIC [12]: 6.25 µg/mL (≈ 22.1 µM)
Compound: CC(C)CC1=NNC(=O)C1Sc1ccc(Cl)cc1 (configuration not stated)
inhibition zone (IZ) [3]: 18 mm | inhibition zone (IZ) [4]: 11 mm | inhibition zone (IZ) [5]: 17 mm | inhibition zone (IZ) [6]: 16 mm | inhibition zone (IZ) [7]: 19 mm | inhibition zone (IZ) [8]: 20 mm | inhibition zone (IZ) [9]: 18 mm | inhibition zone (IZ) [11]: 17 mm

MIC [1]: 6.25 µg/mL (≈ 25.4 µM) | MIC [2]: 6.25 µg/mL (≈ 25.4 µM) | MIC [3]: 6.25 µg/mL (≈ 25.4 µM) | MIC [4]: 25 µg/mL (≈ 101 µM) | MIC [5]: 6.25 µg/mL (≈ 25.4 µM) | MIC [6]: 6.25 µg/mL (≈ 25.4 µM) | MIC [10]: 6.25 µg/mL (≈ 25.4 µM) | MIC [12]: 6.25 µg/mL (≈ 25.4 µM)
Compound: CC(C)CC1=NN(C)C(=O)C1Oc1ccccc1 (configuration not stated)
inhibition zone (IZ) [3]: 19 mm | inhibition zone (IZ) [4]: 12 mm | inhibition zone (IZ) [5]: 19 mm | inhibition zone (IZ) [6]: 17 mm | inhibition zone (IZ) [7]: 18 mm | inhibition zone (IZ) [8]: 19 mm | inhibition zone (IZ) [9]: 18 mm | inhibition zone (IZ) [11]: 16 mm

MIC [1]: 6.25 µg/mL (≈ 28.4 µM) | MIC [2]: 6.25 µg/mL (≈ 28.4 µM) | MIC [3]: 6.25 µg/mL (≈ 28.4 µM) | MIC [4]: 25 µg/mL (≈ 114 µM) | MIC [5]: 6.25 µg/mL (≈ 28.4 µM) | MIC [6]: 6.25 µg/mL (≈ 28.4 µM) | MIC [10]: 6.25 µg/mL (≈ 28.4 µM) | MIC [12]: 6.25 µg/mL (≈ 28.4 µM)
Compound: COCC1=NNC(=O)C1Oc1ccccc1 (configuration not stated)
inhibition zone (IZ) [3]: 17 mm | inhibition zone (IZ) [4]: 12 mm | inhibition zone (IZ) [5]: 17 mm | inhibition zone (IZ) [6]: 20 mm | inhibition zone (IZ) [7]: 17 mm | inhibition zone (IZ) [8]: 17 mm | inhibition zone (IZ) [9]: 18 mm | inhibition zone (IZ) [11]: 20 mm

MIC [1]: 6.25 µg/mL (≈ 26.7 µM) | MIC [2]: 6.25 µg/mL (≈ 26.7 µM) | MIC [3]: 6.25 µg/mL (≈ 26.7 µM) | MIC [4]: 6.25 µg/mL (≈ 26.7 µM) | MIC [5]: 6.25 µg/mL (≈ 26.7 µM) | MIC [6]: 6.25 µg/mL (≈ 26.7 µM) | MIC [10]: 6.25 µg/mL (≈ 26.7 µM) | MIC [12]: 6.25 µg/mL (≈ 26.7 µM)
Compound: CCC1=NNC(=O)C1SCc1ccccc1 (configuration not stated)
inhibition zone (IZ) [3]: 16 mm | inhibition zone (IZ) [4]: 17 mm | inhibition zone (IZ) [5]: 20 mm | inhibition zone (IZ) [6]: 17 mm | inhibition zone (IZ) [7]: 17 mm | inhibition zone (IZ) [8]: 19 mm | inhibition zone (IZ) [9]: 17 mm | inhibition zone (IZ) [11]: 17 mm

MIC [1]: 3.12 µg/mL | MIC [2]: 6.25 µg/mL | MIC [10]: 3.12 µg/mL | MIC [12]: 6.25 µg/mL
Compound: Cc1cc(C2CCCCC2)n(O)c(=O)c1.NCCO [CICLOPIROX OLAMINE]
inhibition zone (IZ) [7]: 27 mm | inhibition zone (IZ) [8]: 23 mm | inhibition zone (IZ) [9]: 27 mm | inhibition zone (IZ) [11]: 26 mm
